Treatment period and Control period data for 5 compounds are collected here from ChEMBL document CHEMBL1127750, “Enhancement of iron excretion via monoanionic 3-hydroxypyrid-4-ones” (1994).

Assay [1] concerns Rattus norvegicus. The assay can be described thus: The treatment period of compound (microg of Fe/h) for biliary excretion of Iron after intravenous administration to the rats. In kind it is functional, Bile. The gist of the method:
(§1)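 Normal (untreated) rats under pentobarbital anesthesia, bile duct cannulated with PE-10 tubing. Bile collected 30 min for the control rate, then chelator given 0.2 mmol/kg iv by tail vein in deionized water, pH about 7 with sodium bicarbonate, and bile collected a further 2 h. Bile mass measured and iron determined by atomic absorption spectrometry; rate expressed per hour. Controls received pentobarbital only.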

Assay [2] relates to Rattus norvegicus. Description: The control period of compound (microg of Fe/15h) for urinary excretion of Iron after intravenous administration to the rats. In kind it is functional, Urine. The gist of the method: (§2)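 Unloaded normal rats, each serving as its own control, housed in metabolic cages. Control day: 1 mL distilled water/200 g body weight iv, urine collected 15 h (5 p.m.–8 a.m.) and analyzed for iron. Next day: chelator 0.2 mmol/kg iv by tail vein under ether anesthesia in 1 mL deionized water, pH about 7 with sodium bicarbonate; urine again collected 15 h for iron.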

Assay [3] relates to Rattus norvegicus. Description: The treatment period of compound (microg of Fe/15h) for urinary excretion of Iron after peroral administration to the rats. It is filed as functional, Urine. The gist of the method:
(§3)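 Unloaded normal rats in metabolic cages act as their own controls. Food is withdrawn at 5 p.m. on both days. Control day: 1 mL distilled water po, urine collected until 8 a.m. (15 h), food returned, urine analyzed for iron. Treatment day: chelator 1 mmol/kg po in 1 mL distilled water, then another 15 h urine collection for iron analysis.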

In assay [4] the test system is Rattus norvegicus. Description: The control period of compound (microg of Fe/h) for biliary excretion of Iron after intravenous administration to the rats. It is filed as functional, Bile. The gist of the method: as §1
Assay [5] has as its system Rattus norvegicus. Description: The treatment period of compound (microg of Fe/15h) for urinary excretion of Iron after intravenous administration to the rats. In kind it is functional, Urine. The gist of the method: as §2
In assay [6] the test system is Rattus norvegicus. Description: The control period of compound (microg of Fe/15h) for urinary excretion of Iron after peroral administration to the rats. In kind it is functional, Urine. The gist of the method:
as §3

On to `Cn1cc(O)c(=O)cc1C(=O)O`, for which the Treatment period in the assay with Rattus norvegicus [1] was 5.87; with Rattus norvegicus [3], 6740 ng of Fe/15 h; in the assay with Rattus norvegicus [5], 6830 ng of Fe/15 h. The Control period in the assay on Rattus norvegicus [2] was 410 ng of Fe/15 h; in the assay with Rattus norvegicus [4] it was 0.34; in the assay on Rattus norvegicus [6], 497 ng of Fe/15 h.
`O=C(O)c1cc(=O)c(O)co1` showed a Treatment period with Rattus norvegicus [1] of 0.46. The compound further yielded a Control period with Rattus norvegicus [4] of 0.35.
Take `O=c1cc(CO)n(CCS(=O)(=O)O)cc1O`: the Treatment period was 9.96 in the assay on Rattus norvegicus [1], 350 ng of Fe/15 h with Rattus norvegicus [3] and 2200 ng of Fe/15 h in the assay on Rattus norvegicus [5]. The Control period in the assay on Rattus norvegicus [2] was 504 ng of Fe/15 h; in the assay with Rattus norvegicus [4] it was 0.35; in the assay on Rattus norvegicus [6] it was 296 ng of Fe/15 h.
As for `Cc1c(O)c(=O)ccn1C` [DEFERIPRONE], the Treatment period in the assay with Rattus norvegicus [1] was 4.78; with Rattus norvegicus [3] it was 17400 ng of Fe/15 h; in the assay with Rattus norvegicus [5], 8370 ng of Fe/15 h. For the same compound, the Control period with Rattus norvegicus [2] was 490 ng of Fe/15 h; in the assay on Rattus norvegicus [4] it was 0.36; with Rattus norvegicus [6] it was 400 ng of Fe/15 h.
On to `O=c1cc(CO)occ1O` [KOJIC ACID], for which the Treatment period in the assay with Rattus norvegicus [1] is given as 0.28. Moreover, the Control period with Rattus norvegicus [4] came out at 0.31.
